Like-named read-outs stand apart in the source and are kept apart here. Bounds are passed on as bounds.

Here are results for twelve molecules from publication PMC6242712 (ChemMedChem, 2018).

The test system of data set [1] is U87MG cells. Put plainly: MTT growth inhibition assay, U87MG. As to conditions: for IC50: read-out: IC50, cytotoxicity U87MG; for Effect on cell growth: in words. In general terms: Tetrazolium dyes change colour on reduction, which living cells bring about.
The test system of data set [2] is NU04 cells. Kind of data set: MTT growth inhibition assay, NU04. The settings on record: Homo sapiens, 72 h, read-out: IC50, cytotoxicity NU04.
Data set [3] relates to A172 cells. Kind of data set: MTT growth inhibition assay, A172. As to conditions: Homo sapiens, A 172, 72 h, read-out: IC50, cytotoxicity A172.
The subject of data set [4] is U118MG cells. Kind of data set: MTT growth inhibition assay, U118MG. As to conditions: Homo sapiens, U-118-MG, 72 h, read-out: IC50, cytotoxicity U118MG.
Data set [5] addresses T1, PDI (Homo sapiens, UniProt P07237). Kind of data set: PDI-catalyzed insulin reduction. The class given is biochemical.
In data set [6] the target is T2, glutathione-transferase Omega 1 (GSTO1) (Homo sapiens, UniProt P78417).
T2 sequence (P78417 1-241): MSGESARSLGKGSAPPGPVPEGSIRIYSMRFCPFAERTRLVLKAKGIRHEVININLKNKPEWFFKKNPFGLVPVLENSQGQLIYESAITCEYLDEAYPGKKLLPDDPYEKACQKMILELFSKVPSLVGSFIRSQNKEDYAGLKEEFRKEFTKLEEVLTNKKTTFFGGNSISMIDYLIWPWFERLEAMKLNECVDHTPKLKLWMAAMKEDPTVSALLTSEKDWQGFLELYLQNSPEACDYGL
Kind of data set: Cellular thermal shift assay. The class given is cell-based. The settings on record: U87MG cells, 2 hours. The essentials: (§1)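 U87MG cells (2 × 10^6 per 100 mm dish) were attached overnight, then treated with test compound (0.5, 1.0 or 2.0 μM) or DMSO for 2 h at 37 °C, 5% CO2. Cells were trypsinized, washed in DPBS and aliquoted. Aliquots were heated at set temperatures for 3 min, held 3 min at room temperature and freeze-thawed twice. Cleared supernatants were run on 10% SDS-PAGE and Western blotted.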

The subject of data set [7] is U87MG cells. Kind of data set: ROS detection assay. It is filed as cell-based, human. The settings on record: 5 μM, 24 hours; comparable to 100 μM hydrogen peroxide. In short, it runs like this:
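Trypsinized U87MG cells were loaded in suspension with 20 μM H2DCFDA for 30 min at 37 °C, washed, plated at 20,000 cells/well, rested 30 min, then treated. Fluorescence (493/523 nm) was read at 4, 6 and 24 h. Hydrogen peroxide (500, 100, 20 μM) served as reference. Means ± standard deviation of three independent experiments.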

In a further data set the target is T3, GSTO1 (Homo sapiens, UniProt P78417).
T3 sequence (P78417 1-241): T2 sequence (P78417 1-241)
Put plainly: DARTS assay in U87MG cell lysates, GSTO1. As to conditions: 100 μM compound, U87MG lysate. The class given is binding. The essentials:
(§2)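 U87MG cells at 80–85% confluence were lysed on ice for 10 min (150 mM NaCl, 1% NP-40, 0.5% deoxycholate, 50 mM Tris pH 8.0) and cleared at 18,000 × g. Lysate (5 mg/ml) was incubated with 100 μM test compound or DMSO for 30 min at RT. Pronase (0, 0.005, 0.01, 0.02 μg/μL) was added for 30 min at RT and stopped with protease inhibitors on ice. 20 μg protein was Western blotted; three independent experiments.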

Data set [8] concerns U87MG cells. Kind of data set: MTT cell viability with or without deferoxamine. The class given is cell-based. The settings on record: Homo sapiens, U-87 MG, 12 h, read-out: IC50, cell viability, used alone.
Data set [9] deals with T4, GRP78 (Homo sapiens, UniProt P11021). Kind of data set: DARTS assay in U87MG cell lysates, GRP78. The settings on record: 100 μM compound, U87MG lysate. It is filed as binding. In short, it runs like this:
as §2

Data set [10] concerns U87MG cells. Put plainly: Western blot of protein expression. It is filed as cell-based, human. As to conditions: 24-hour treatment. The essentials:
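U87MG cells were treated with test compound (1 or 2 μM) or vehicle for 24 h. 50 μg protein on 10% gels (12% for LC3B, DDIT3), transferred to PVDF. GAPDH loading control; triplicate experiments.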
Background: A western blot detects proteins with antibodies after separation by electrophoresis.

The subject of data set [11] is U87MG cells. Put plainly: Bru-seq nascent RNA sequencing. It is filed as cell-based, human. The settings on record: 1 μM, 4 hours. In short, it runs like this: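 U87MG cells plated on day 1, given fresh medium on day 5, then exposed to test compound (1 μM) or DMSO for 4 h. Bromouridine (2 mM final) labelled nascent RNA during the last 30 min. Total RNA was isolated in TRIzol, and BrU-RNA was isolated, sequenced and mapped. Genes >300 bp with mean RPKM >0.5 (7,770 genes) were ranked by fold change vs DMSO.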

For data set [12], the target named is T4, GRP78. Put plainly: Cellular thermal shift assay. The settings on record: U87MG cells, 2 hours. The class given is cell-based. In short, it runs like this:
as §1

In data set [13] the target is T1, PDI. Put plainly: Cellular thermal shift assay. The class given is cell-based. The settings on record: U87MG cells, 2 hours. In short, it runs like this: as §1
The subject of the next data set is glioblastoma cells. Kind of data set: MTT growth inhibition of 35G8 combined with Z-VAD-FMK, necrostatin-1 or NAC. It is filed as cell-based, human.
Data set [14] addresses T1, PDI. Kind of data set: DARTS assay in U87MG cell lysates, PDI. The class given is binding. The settings on record: 100 μM compound, U87MG lysate. The essentials:
as §2

For data set [15], the system named is PDI. As to conditions: reversible PDI modulator; cited from earlier work.
The test system of data set [16] is U118MG cells.
The subject of data set [17] is U87MG cells.
The subject of data set [18] is NU04 cells.
Data set [19] deals with A172 cells.

T4 sequence (P11021 19-654): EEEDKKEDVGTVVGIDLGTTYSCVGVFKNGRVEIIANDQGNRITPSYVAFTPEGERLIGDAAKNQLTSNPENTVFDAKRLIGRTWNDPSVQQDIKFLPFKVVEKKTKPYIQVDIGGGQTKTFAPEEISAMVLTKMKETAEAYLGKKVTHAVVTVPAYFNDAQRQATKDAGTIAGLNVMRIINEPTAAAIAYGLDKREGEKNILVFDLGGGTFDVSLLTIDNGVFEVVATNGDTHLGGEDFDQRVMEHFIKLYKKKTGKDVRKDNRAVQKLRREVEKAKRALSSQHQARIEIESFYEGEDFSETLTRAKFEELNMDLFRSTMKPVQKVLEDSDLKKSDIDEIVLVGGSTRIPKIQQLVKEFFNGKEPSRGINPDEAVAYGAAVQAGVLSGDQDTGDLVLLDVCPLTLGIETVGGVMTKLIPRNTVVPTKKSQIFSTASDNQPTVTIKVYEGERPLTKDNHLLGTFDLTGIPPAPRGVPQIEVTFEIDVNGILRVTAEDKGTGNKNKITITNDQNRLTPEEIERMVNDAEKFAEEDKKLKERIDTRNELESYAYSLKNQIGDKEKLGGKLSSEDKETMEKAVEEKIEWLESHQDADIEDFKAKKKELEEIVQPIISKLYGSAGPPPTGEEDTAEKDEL
T1 sequence (P07237 18-508): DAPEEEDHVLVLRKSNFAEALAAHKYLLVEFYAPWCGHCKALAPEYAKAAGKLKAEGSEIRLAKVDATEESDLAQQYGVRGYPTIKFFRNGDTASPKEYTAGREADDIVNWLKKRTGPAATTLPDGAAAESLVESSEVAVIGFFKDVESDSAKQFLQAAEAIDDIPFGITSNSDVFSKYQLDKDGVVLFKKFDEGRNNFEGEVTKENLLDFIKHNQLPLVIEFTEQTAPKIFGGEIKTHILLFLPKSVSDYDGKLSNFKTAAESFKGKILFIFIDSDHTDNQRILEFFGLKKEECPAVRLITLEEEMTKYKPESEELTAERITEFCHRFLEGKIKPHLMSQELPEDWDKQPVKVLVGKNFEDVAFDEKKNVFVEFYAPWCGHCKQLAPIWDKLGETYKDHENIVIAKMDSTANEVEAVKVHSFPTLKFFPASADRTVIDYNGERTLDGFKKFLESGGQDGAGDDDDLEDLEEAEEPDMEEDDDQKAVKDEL

`Cn1nc(-c2ccccc2)nc2c(=O)n(C)c(=O)nc1-2` [Compound 4b, 1,6-Dimethyl-3-phenylpyrimido[5,4-e][1,2,4]triazine-5,7(1H,6H)-dione]: the IC50 turned out to be 3 ± 0.3 µM in the data set on U87MG cells [1] (Homo sapiens, U-87 MG, 72 h); 3.7 ± 1.2 µM in the data set with NU04 cells [2]; 1.8 ± 0.4 µM in the data set with A172 cells [3]; 4.6 ± 0.5 µM in the data set with U118MG cells [4]; 0.39 ± 0.03 µM against PDI [5].
In the same order, the values of `Cn1nc(Cc2ccccc2)nc2c(=O)n(C)c(=O)nc1-2` [Compound 4c, 3-Benzyl-1,6-dimethylpyrimido[5,4-e][1,2,4]triazine-5,7(1H,6H)-dione] are 12.7 ± 3.7 µM, greater than 30 µM, 8.2 ± 2.5 µM, 24 ± 7.4 µM and 0.33 ± 0.04 µM.
In the same order, the values of `COc1ccc(-c2nc3c(=O)n(C)c(=O)nc-3n(C)n2)cc1` [Compound 4d, 3-(4-Methoxyphenyl)-1,6-dimethylpyrimido[5,4-e][1,2,4]triazine-5,7(1H,6H)-dione] are 1.2 ± 0.2 µM, 0.86 ± 0.04 µM, 1.5 ± 0.4 µM, 3.9 ± 0.6 µM and 0.36 ± 0.05 µM.
As for `COc1cccc(-c2nc3c(=O)n(C)c(=O)nc-3n(C)n2)c1` [Compound 4e, 3-(3-Methoxyphenyl)-1,6-dimethylpyrimido[5,4-e][1,2,4]triazine-5,7(1H,6H)-dione], the IC50 in the data set on U87MG cells [1] (Homo sapiens, U-87 MG, 72 h) was 1.1 ± 0.2 µM; in the data set on NU04 cells [2], 0.76 ± 0.22 µM; with A172 cells [3], 1.5 ± 0.1 µM; in the data set on U118MG cells [4] it was 2.4 ± 0.6 µM; against PDI [5], 0.32 ± 0.01 µM.
The like results for `Cn1nc(-c2ccc([N+](=O)[O-])cc2)nc2c(=O)n(C)c(=O)nc1-2` [Compound 4f, 1,6-Dimethyl-3-(4-nitrophenyl)pyrimido[5,4-e][1,2,4]triazine-5,7(1H,6H)-dione] were, in that order, 1.8 ± 0.7 µM, 4.9 ± 1.2 µM, 1.1 ± 0.2 µM, 6.2 ± 1.6 µM and 0.24 ± 0.04 µM.
The like results for `COc1ccc(-c2nn(C)c3nc(=O)n(C)c(=O)c-3[n+]2[O-])cc1` [Compound 5d, 3-(4-Methoxyphenyl)-1,6-dimethyl-5,7-dioxo-1,5,6,7-tetrahydropyrimido[5,4-e][1,2,4]triazine 4-oxide] were, in that order, 1.9 ± 0.7 µM, 1.5 ± 0.7 µM, 1.7 ± 0.1 µM, 4.3 ± 0.1 µM and 0.42 ± 0.07 µM.
Take `Cc1nc2c(=O)n(C)c(=O)nc-2n(C)n1` [Compound 35G8, 1,3,6-Trimethylpyrimido[5,4-e][1,2,4]triazine-5,7(1H,6H)-dione]: the “Effect on thermal stability of GSTO1 (CETSA)” value in data set [6] is “stabilize”. Further, the ROS induction entry in the data set on U87MG cells [7] is listed as “maximal ROS induction”. In addition, in the data set on U87MG cells [1] (Homo sapiens, U-87 MG, 72 h), the IC50 was 1.1 ± 0.2 µM. Also, in the data set on NU04 cells [2], the IC50 came to 0.8 ± 0.2 µM. Besides, on GSTO1, the “Effect on degradation of GSTO1 (DARTS)” value is given as “no effect”. Besides, in the data set with U87MG cells [8], the half-inhibitory concentration (IC50) worked out at 2.2 ± 0.7 µM. Also, the “Effect on degradation of GRP78 (DARTS)” value on GRP78 [9] is on record as “no effect”. In the data set on U87MG cells [10] (2 μM), the “Cleaved LC3B expression” value is on record as “increased significantly”; the DDIT3 protein expression entry is “increased”; the “Expression of ATG3, ATG5, ATG7 and beclin 1” value is reported as “did not change”; the “GRP78 (HSPA5) protein expression” value was “increased”. In addition, in the data set on U87MG cells [10] (1 or 2 μM), the HMOX1 protein expression entry is given as “parallel increases” and the SLC7A11 protein expression entry is given as “parallel increases”. The IC50 with A172 cells [3] came out at 2 ± 0.6 µM. In the data set on U87MG cells [11], this molecule gave a CHAC1 transcription of 46 fold increase, a DDIT3 transcription of 4 fold increase, an EGR1 transcription of −5.65 fold change and an HSPA5 transcription of 8 fold increase. In the data set on U87MG cells [11], this molecule displayed an IRS2 transcription of 12 fold increase, an ITGA3 transcription of −3.89 fold change, a TMEM74 transcription of 28 fold increase and a TRIB3 transcription of 23 fold increase. In the data set on U87MG cells [11], the TXN expression worked out at 2 fold increase, the TXNIP expression stood at 7.4 fold decrease, the TXNIP transcription was −7.40 fold change and the TXNRD1 expression came out at 9 fold increase. Also, the “Effect on thermal stability of GRP78 (CETSA)” value at GRP78 [12] is “little effect”. Moreover, the “Effect on thermal stability of PDI (CETSA)” value at PDI [13] is listed as “destabilized”. In the data set on U118MG cells [4], the IC50 came out at 3.9 ± 0.1 µM. Further, on PDI [5], the concentration for half-maximal inhibition (IC50) is 0.17 ± 0.01 µM. In addition, the “Effect of N-acetyl-cysteine (NAC) on cytotoxicity of 35G8” value in the data set on glioblastoma cells (NAC added at the same time as 35G8) is recorded as “did not affect”. The “Protection from 35G8-induced cell death by necrostatin-1 pretreatment” value in the data set with glioblastoma cells (Necrostatin-1 added 1 hour prior to 35G8) was “did not protect”. Moreover, in the data set on glioblastoma cells (Z-VAD-FMK added 1 hour prior to 35G8), the “Protection from 35G8-induced cell death by Z-VAD-FMK pretreatment” value is on record as “did not protect”. The “Protection of PDI from pronase proteolysis (DARTS)” value on PDI [14] is “protected”.
For `O=C(C1CC1)N1CCN(Cn2sc3ccccc3c2=O)CC1` [LOC14], the EC50 in the data set on PDI [15] was 0.5 µM.
On to `Cn1ncnc2c(=O)n(C)c(=O)nc1-2` [NC72], for which the IC50 with U87MG cells [1] (MTT, 72 hours) is 0.5 ± 0.1 µM.
As for `Cn1c(=O)[nH]c2nncnc2c1=O` [NC75], the “Effect on cell growth” value in the data set with U87MG cells [1] (MTT) is reported as “little effect on cell growth”. For the same molecule, the IC50 with U87MG cells [1] (MTT, 72 hours) was greater than 100 µM.
For the molecule `Cc1nn(C)c2nc(=O)n(C)c(=O)c-2[n+]1[O-]` [NC79], in the data set on U87MG cells [1] (MTT), the “Effect on cell growth” value is listed as “little effect on cell growth”. The IC50 in the data set with U87MG cells [1] (MTT, 72 hours) was greater than 100 µM.
In the case of PACMA31, the 50% inhibitory concentration (IC50) turned out to be 0.28 ± 0.04 µM with U118MG cells [16], 0.13 ± 0.07 µM in the data set with U87MG cells [17], 0.4 ± 0.1 µM in the data set on NU04 cells [18] and 0.12 ± 0.1 µM with A172 cells [19]. The “Effect on degradation of GSTO1 (DARTS)” value at GSTO1 was “no effect”. Besides, at GRP78 [9], the “Effect on degradation of GRP78 (DARTS)” value was “no effect”. The “Protection of PDI from pronase proteolysis (DARTS)” value at PDI [14] is listed as “protected”.

The term IC50 denotes the point on the concentration scale where inhibition reaches its midpoint. A word on the EC50: it is the concentration at which the effect is half-maximal.
